As usually defined, the inhibition is the relative decrease from the control value, in per cent.

Experimental findings from ChEMBL document CHEMBL4396968, “Small-molecule inhibitors of nisin resistance protein NSR from the human pathogen Streptococcus agalactiae” (Bioorg Med Chem, 2019) are described below.

Series [1] deals with Streptococcus agalactiae. Kind of series: Inhibition of Streptococcus agalactiae NSR transfected in Lactococcus lactis NZ9000 cells assessed as bacterial growth inhibition at 150 uM incubated for 5 hrs by optical density based assay in presence of 30 nM nisin. In short, it runs like this:
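L. lactis NZ9000 carrying the SaNSR plasmid, and an empty-plasmid control strain, grown overnight in GM17 with 5 µg/ml erythromycin and 1 ng/ml nisin. Diluted to OD595 0.1 and preincubated 30 min at 30 °C, then exposed to compound plus 30 nM nisin for 5 h at 30 °C. Specific inhibition is the OD ratio between strains as %; ≥3 independent experiments.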

For series [2], the system named is Streptococcus agalactiae. Kind of series: Inhibition of Streptococcus agalactiae NSR transfected in Lactococcus lactis NZ9000 cells assessed as potentiation of nisin-induced growth inhibition by measuring reduction in nisin IC50 at 300 uM incubated for 5 hrs by optical density based assay relative to nisin alone. In short, it runs like this:
(§1)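 SaNSR-expressing L. lactis NZ9000 preincubated at OD595 0.1 with fixed compound (120 or 300 µM), mixed with serial nisin dilutions, and read by OD595 after 5 h at 30 °C. Nisin IC50 taken from dose-response curves. Expressed as % ratio of the IC50 with compound to the IC50 of the same strain without it; ≥3 independent experiments.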

For series [3], the system named is Streptococcus agalactiae. In words: Inhibition of Streptococcus agalactiae NSR transfected in Lactococcus lactis NZ9000 cells assessed as potentiation of nisin-induced growth inhibition by measuring reduction in nisin IC50 at 120 uM incubated for 5 hrs by optical density based assay relative to nisin alone. In short, it runs like this:
as §1

Series [4] concerns Streptococcus agalactiae COH1. In words: Binding affinity to N-terminal 8xHis-tagged Streptococcus agalactiae COH1 NSR30 (30 amino acids deletion at N-terminal transmembrane region) expressed in Escherichia coli BL21 (DE3) cells at 18 mM by STD NMR method. The conditions noted are these: 1.8 mM, in the assay text read “1.8 mM” for “18 mM”. In short, it runs like this:
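His-tagged SaNSR30 induced with 1 mM IPTG at OD600 0.8–1.0 and expressed overnight at 18 °C. Purified by metal-affinity chromatography with 150 mM histidine elution, then size exclusion in 25 mM MES pH 6, 150 mM NaCl.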

The test system of a further series is Lactococcus lactis. Kind of series: Growth inhibition of Lactococcus lactis NZ9000 transfected with Streptococcus agalactiae NSR at 300 uM incubated for 5 hrs in absence of nisin by optical density based assay. It counts as organism-based. The conditions noted are these: in vivo.

Molecules are shown by their SMILES. Active and inactive are the calls of the source. The rule behind the calls is not given here. Residues, ends and D or L forms follow the SMILES beside them. *: point of attachment. Boc = CC(C)(C)OC(=O)*; Bn = c1ccc(C*)cc1

With `CC(O)(CNC(=O)NCC[S+]([O-])c1ccccc1)c1ccco1` (centres undefined), the inhibition in the series with Streptococcus agalactiae [1] stood at 13.4%.

As for `CCCC(=O)Nc1ccc(CNC(=O)NCC(CO)Cc2ccc(C)cc2)cc1` (centres undefined), the inhibition with Streptococcus agalactiae [1] is 19.6%.

With `CC(=O)Nc1ccc(NC(=O)CSc2nc3ccccc3c(=O)n2-c2ccccc2)cc1`, in the series on Streptococcus agalactiae [1], the inhibition came to 7.58%.

With `COc1ccc2[nH]cc(CCNC(=O)CC3C(=O)Nc4c3c(=O)n(C)c(=O)n4C)c2c1` (centres undefined), in the series with Streptococcus agalactiae [1], the inhibition stood at 11.3%.

With `Cc1cc(C)c2c(C)nn(-c3ccc(NC(=O)CCc4nc5ccccc5c(=O)[nH]4)cc3)c2n1`, the inhibition is 1.9% in the series with Streptococcus agalactiae [2] and below 1% with Streptococcus agalactiae [1].

With `CC(CO)(CO)NC(=O)NC1CCCCC1`, in the series with Streptococcus agalactiae [2], the inhibition is below 1%.

With `CC(CO)NC(=O)Nc1ccc(C(F)(F)F)cc1` (centres undefined), the inhibition in the series with Streptococcus agalactiae [2] is below 1%.

For the compound `COc1ccc(-c2cc(N3CCCN(C(=O)C4(c5ccc(OC)cc5)CC4)CC3)[nH]n2)cc1`, the inhibition with Streptococcus agalactiae [2] came to 20.5%; in the series with Streptococcus agalactiae [1] it was 20.7%.

For the compound `CCC(CC)(CO)NC(=O)Nc1cccc(Oc2ccccc2)c1`, the inhibition in the series on Streptococcus agalactiae [2] was below 1%.

Consider `OC(CNc1ccccc1Cl)COc1ccc(OCC(O)CNc2ccccc2Cl)cc1` (centres undefined), for which the inhibition with Streptococcus agalactiae [1] was below 1%.

As to `O=C(CNC(=O)c1ccc2c(c1)OCO2)NCCc1c[nH]c2ccccc12`, the inhibition in the series with Streptococcus agalactiae [1] was below 1%.

Regarding `Cc1ccc(-n2nc(C)c(NC(=O)Cn3cnc4c3c(=O)n(C)c(=O)n4C)c2C)cc1`, the inhibition in the series on Streptococcus agalactiae [1] stood at 14.2%.

As to `CCc1cc(=O)[nH]c(-n2nc(C)cc2NC(=O)C(=O)NCCc2ccccc2)n1`, the inhibition in the series with Streptococcus agalactiae [1] was below 1%.

For the compound `CCCCn1nc(C(=O)N[C@@H](Cc2c[nH]c3ccccc23)C(=O)O)c2ccccc2c1=O`, the inhibition in the series with Streptococcus agalactiae [1] turned out to be 3.21%.

In the case of `CC(C)NC(=O)Nc1ccc(Cl)cc1`, the inhibition with Streptococcus agalactiae [2] was below 1%.

For the compound `Cc1cc(C)nc(NC(Cc2ccccc2)C(=O)NCc2nc3ccccc3[nH]2)n1` (centres undefined), the inhibition in the series with Streptococcus agalactiae [1] was below 1%.

For `COc1ccc(C2(CNC(=O)C(=O)Nc3ccc(Br)cc3)CCOCC2)cc1`, the inhibition with Streptococcus agalactiae [1] was below 1%.

Consider `CCn1c(=O)n(CCC(=O)Nc2nc(-c3ccc4c(c3)CCO4)cs2)c2ccccc21`, for which the inhibition in the series with Streptococcus agalactiae [1] is below 1%.

For the compound `CC(C(=O)NC(CO)(CO)CO)c1ccc2c(c1)[nH]c1ccc(Cl)cc12` (centres undefined), the inhibition with Streptococcus agalactiae [1] was found to be 8.21%.

Consider `O=C(Nc1ccc(C(F)(F)F)cc1)NC1(CO)CCOCC1`, for which the inhibition with Streptococcus agalactiae [2] and in the series on Streptococcus agalactiae [3] was below 1% each time.

As to `CC1CCc2nc(NC(=O)c3ccccc3NC(=O)CSc3nccn3C)sc2C1` (centres undefined), in the series on Streptococcus agalactiae [1], the inhibition came out at 1.38%.

As for `O=C(Nc1ccccc1C(F)(F)F)NC(CO)(CO)C(F)(F)F`, the inhibition with Streptococcus agalactiae [2] and in the series on Streptococcus agalactiae [3] was below 1% each time.

On to `O=C(CC[C@H]1NC(=O)c2ccccc2NC1=O)NCc1nc2ccccc2[nH]1`, for which the inhibition in the series on Streptococcus agalactiae [1] was 9.95%.

`O=C(NCC(O)c1ccc(O)cc1)C(=O)Nc1ccccc1O` (centres undefined): the inhibition with Streptococcus agalactiae [1] was determined as 13.6%.

As for `CNC(=O)CNC(=O)c1cccc(S(=O)(=O)NC(C)c2ccccc2)c1` (centres undefined), the inhibition in the series with Streptococcus agalactiae [1] was 7.92%.

Regarding `CC(CO)(CO)NC(=O)Nc1ccc(Cl)c(Br)c1`, the values for the inhibition with Streptococcus agalactiae [1] and in the series on Streptococcus agalactiae [3] were 57.9% and 50.5%, respectively. For the same compound, the outcome in series [4] was Active. Moreover, the “growth inhibition (GI)” value with Lactococcus lactis is “Toxic”.

Turning to `Cc1ccc2c(c1)-c1c(cnn1CC(=O)NC(C)c1ccc3c(c1)OCCO3)CO2` (centres undefined), the inhibition in the series with Streptococcus agalactiae [1] is below 1%.

With `COc1ccccc1-n1cc(C(=O)N2Cc3nc[nH]c3CC2C(=O)O)cn1` (centres undefined), in the series with Streptococcus agalactiae [1], the inhibition is 10.8%.

For `Cc1cc(C)c2c(=O)n(CC(=O)Nc3ccc(C(C)C)cc3)c(=O)n(Cc3ccco3)c2n1`, the inhibition in the series with Streptococcus agalactiae [1] is below 1%.

As to `CC(CO)NC(=O)Nc1ccc(Cl)cc1` (centres undefined), the inhibition with Streptococcus agalactiae [2] was below 1%.

On to `O=C(CCn1c(=O)oc2cc(Cl)ccc21)Nc1ccc(N2CCOCC2)nc1`, for which the inhibition in the series with Streptococcus agalactiae [1] worked out at 19%.

On to `O=C(CC1NC(=O)c2ccccc2NC1=O)NCc1nc(-c2ccccc2Cl)no1` (centres undefined), for which the inhibition in the series on Streptococcus agalactiae [1] is below 1%.

Turning to `CCc1ccc(NC(=O)C(=O)NCC(c2ccc3c(c2)OCO3)N2CCN(C)CC2)cc1` (centres undefined), the inhibition in the series with Streptococcus agalactiae [1] worked out at 6.03%.

For the compound `O=C(Cn1cnc2c(oc3ccccc32)c1=O)NCc1ccccc1Cn1ccnc1`, the inhibition in the series with Streptococcus agalactiae [1] is below 1%.

For `N#Cc1ccc(NC(=O)NCCNC(=O)Nc2ccc(C#N)cc2)cc1`, the inhibition with Streptococcus agalactiae [2] was below 1%.

Turning to `CC(C)(CO)NC(=O)NCC12CC3CC(CC(C3)C1)C2`, the inhibition in the series with Streptococcus agalactiae [2] is 8.5%; in the series with Streptococcus agalactiae [3] it was 4%.

With `CC(O)C(NC(=O)C(Cc1ccc(OCc2ccccc2)cc1)NC(=O)CNC(=O)OC(C)(C)C)C(N)=O` (stereo not drawn) (Boc-Gly-Tyr(Bn)-Thr-NH2; configuration not given here), in the series on Streptococcus agalactiae [1], the inhibition was found to be 17.5%.

For `CCN(CC)Cc1ccc(CNC(=O)NCc2ccc(Cn3ccnc3)cc2)cc1`, in the series on Streptococcus agalactiae [1], the inhibition was below 1%.

On to `CCCCc1ccc(NC(=O)CN2C(=O)NC(C)(Cc3ccc(OC)c(OC)c3)C2=O)cc1` (centres undefined), for which, in the series with Streptococcus agalactiae [1], the inhibition stood at 14.1%.

Take `COc1ccc(C2(CNC(=O)c3cn(C(C)C)c(=O)c4ccccc34)CCOCC2)cc1`: the inhibition with Streptococcus agalactiae [1] was determined as 4.86%.

As for `Cc1cc(C)c(S(=O)(=O)N2CCCC2CNC(=O)C(=O)Nc2ccccc2C#N)c(C)c1` (centres undefined), in the series with Streptococcus agalactiae [1], the inhibition was below 1%.

Regarding `O=C(NCc1ccccc1)C(=Cc1ccc(O)c(O)c1)C(=O)NCc1ccccc1`, the results for the inhibition with Streptococcus agalactiae [2] and in the series with Streptococcus agalactiae [1] were 32.2% and 16.9%, respectively.

As to `Cc1[nH]c(SCC(=O)Nc2[nH]c(Cc3ccccc3)c(C)c2C#N)nc1Cc1ccccc1`, the inhibition in the series with Streptococcus agalactiae [1] came out at 15.3%.

For `N#Cc1ccc(NC(=O)NC(CO)c2ccccc2)cc1` (centres undefined), the inhibition in the series on Streptococcus agalactiae [2] turned out to be 13.5%; in the series with Streptococcus agalactiae [3], 8.1%.
